Assays:
[1] = biological target: Sodium-dependent dopamine transporter (Rattus norvegicus) (UniProt P23977); assay: Binding constant(Bmax) of [3H]WIN-35428 at saturation in rat caudate-putamen tissue pre-incubated in buffer at 10 uM (Dopamine transporter); type: tissue-based
How it was run: (§1)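 Rat caudate-putamen homogenate in Krebs-HEPES buffer pH 7.4, preincubated 1 h on ice with buffer alone, 100 nM or 10 μM ligand, then washed by two centrifugations. Twelve-point saturation with 0.1–25 nM [3H]WIN 35,428, 1 h on ice; filtration. Bmax and KD fitted by nonlinear least squares across replicate experiments, with standard errors; protein by modified Lowry.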

Sigma 2 receptor = assay: Binding affinity was evaluated using [3H]-DTG binding to sigma-2 receptor from rat liver
How it was run: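 Rat liver membranes (male Sprague-Dawley), 160 μg protein, with 5 nM [3H]DTG plus 1 μM dextrallorphan to mask σ1 sites; 50 mM Tris-HCl pH 8.0, 120 min at 25 °C. Nonspecific binding with 10 μM haloperidol; filtration on poly(ethylenimine)-soaked glass fiber filters, scintillation counting.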

[2] = biological target: Sodium-dependent dopamine transporter (Rattus norvegicus) (UniProt P23977); assay: Binding constant(Bmax) of [3H]WIN-35428 at saturation in rat caudate-putamen tissue preincubated in buffer at 100 nM (Dopamine transporter); type: tissue-based; how it was run: as §1
[3] = biological target: Sodium-dependent dopamine transporter (Rattus norvegicus) (UniProt P23977); assay: Binding constant(Bmax) of [3H]WIN-35428 at saturation in rat caudate-putamen tissue pre-incubated in buffer (Dopamine transporter); type: tissue-based; how it was run: as §1
[4] = biological target: Sodium-dependent dopamine transporter (Rattus norvegicus, UniProt P23977); assay: Binding affinity was evaluated using [3H]WIN-35428 binding to dopamine transporter (DAT) in rat caudate-putamen; type: tissue-based
Sodium-dependent dopamine transporter, sequence (P23977 whole entry): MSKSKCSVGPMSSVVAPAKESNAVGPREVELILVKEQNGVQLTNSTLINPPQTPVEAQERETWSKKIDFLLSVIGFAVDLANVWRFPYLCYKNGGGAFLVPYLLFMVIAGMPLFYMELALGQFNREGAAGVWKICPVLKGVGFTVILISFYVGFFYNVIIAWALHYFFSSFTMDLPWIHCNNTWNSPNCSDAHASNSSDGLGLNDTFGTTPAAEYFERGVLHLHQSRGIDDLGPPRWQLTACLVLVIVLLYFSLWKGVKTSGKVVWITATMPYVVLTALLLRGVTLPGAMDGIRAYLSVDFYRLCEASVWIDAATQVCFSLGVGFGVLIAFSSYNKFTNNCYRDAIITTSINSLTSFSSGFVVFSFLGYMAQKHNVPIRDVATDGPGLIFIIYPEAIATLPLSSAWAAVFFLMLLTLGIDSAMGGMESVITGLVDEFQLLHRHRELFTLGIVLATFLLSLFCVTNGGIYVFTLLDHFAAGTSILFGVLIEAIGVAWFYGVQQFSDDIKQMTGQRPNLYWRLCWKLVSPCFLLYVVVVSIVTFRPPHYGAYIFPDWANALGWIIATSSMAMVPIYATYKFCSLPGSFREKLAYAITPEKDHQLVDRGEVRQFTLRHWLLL

Sodium-dependent dopamine transporter (Rattus norvegicus), sequence (P23977 whole entry): as above

CC1CN(CCCn2c3ccccc3c3ccccc32)CC(C)N1CCCCCCN=C=S (stereo not drawn)
Bmax (fM (mg of protein)-1) [1]: 6.65 | IC50 (Sigma 2 receptor): 211 nM | Bmax (fM (mg of protein)-1) [2]: 167 | Bmax (fM (mg of protein)-1) [3]: 537

CC1CN(CCCn2c3ccccc3c3ccccc32)CC(C)N1CCCN=C=S (stereo not drawn)
IC50 (Sigma 2 receptor): 877 nM | IC50 [4]: 523 nM

CC1CN(CCCn2c3ccccc3c3cc(N=C=S)ccc32)CC(C)N1C (stereo not drawn)
IC50 [4]: 1330 nM

CC1CN(CCCn2c3ccccc3c3ccccc32)CC(C)N1CCN=C=S (stereo not drawn)
IC50 (Sigma 2 receptor): 1440 nM | IC50 [4]: 1250 nM

C[C@@H]1CN(CCCn2c3ccccc3c3ccccc32)C[C@H](C)N1 [RIMCAZOLE]
IC50 (Sigma 2 receptor): 386 nM | IC50 [4]: 57.6 nM

C[C@H]1CN(CCCn2c3ccccc3c3ccccc32)C[C@H](C)N1C
IC50 (Sigma 2 receptor): 294 nM | IC50 [4]: 244 nM
